Results taken from article PMC2831214 (Nature chemical biology, 2010).
Entries after “also recorded” stand apart in the source; their conditions may differ. Numbered stars: 1 amine (or outer) side, 2 acyl side, 3 side chain; on linkers, the order of the positions; unused ones are H or OH. Bridge positions count the residues as written; N and C are the ends. Square brackets hold non-standard residues; d marks the D form. Peptide text beside a SMILES is read from it. I, II: the chains in the order shown. Actinocin(9to1) = Cc1c2oc3c(C)ccc(C(=O)[*:1])c3nc-2c(C(=O)[*:2])c(N)c1=O; NMeV = CN[C@H](C(=O)O)C(C)C; Sar = CNCC(=O)O

Assays:
[1] = system: RNA synthesis in HeLa cells; assay: RNA synthesis; assay type: cell-based; settings: [3H]uridine 2 h
In short: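 HeLa cells exposed to a range of test compound concentrations with [3H]uridine for 2 h. TCA-precipitated material on PVDF membrane quantified by scintillation counting. Actinomycin D and cycloheximide served as controls.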

[2] = system: HeLa, MDA-MB231 and Jurkat T cells; assay: Cell proliferation screen by [3H]-thymidine incorporation; assay type: cell-based; settings: 2.5 µM, 24 h
In short: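 Each of the three cell lines was exposed to test compound at 2.5 µM for 24 h. [3H]-thymidine was then applied to monitor cellular DNA synthesis as the proliferation read-out.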

[3] = system: protein synthesis in HeLa cells; assay: De novo protein synthesis by [35S]cysteine/methionine metabolic labeling; assay type: cell-based; settings: for Effect on protein synthesis (translation): metabolic labeling 2 h
In short: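 HeLa cells were given varying concentrations of test compound with [35S]cysteine/methionine for 2 h. TCA-precipitated proteins were collected on PVDF membrane and scintillation counted. Cycloheximide served as translation-inhibitor control and actinomycin D as transcription-inhibitor control. Runs were in triplicate, with s.d. shown.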

translation = settings: cited from earlier work
[4] = target: peptide bond formation on ribosomes (Oryctolagus cuniculus, UniProt G1SNY0+G1T040); assay: Peptidyl transfer; assay type: biochemical, rabbit; settings: LTM even at millimolar concentrations
[5] = system: cap-dependent and EMCV, HCV, CrPV IRES-mediated translation; assay: IRES dual luciferase reporter assay in rabbit reticulocyte lysate; assay type: biochemical; settings: HCV and CrPV IRES reporters
translation in vitro = assay: In vitro translation; assay type: biochemical
[6] = target: eEF2-mediated translocation (Oryctolagus cuniculus, UniProt G1SNY0+G1T040); assay: eEF2-dependent translocation; assay type: biochemical, rabbit; settings: 200 µM compound
[7] = target: pre-assembled initiation complexes (Saccharomyces cerevisiae, UniProt P02406+P0CX27); assay: Reconstituted translation elongation, tripeptide; assay type: biochemical; settings: 200 µM
breast cancer cell lines = assay: Proliferation of breast cancer cell lines by [3H]thymidine incorporation; assay type: cell-based; settings: array of breast cancer cell lines, 24 h
MDA MB 231 tumors = assay: Mouse xenograft model; assay type: in vivo, female nude mice; settings: 0.6 mg/kg every day for one month, intraperitoneal
In short: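 Two million MDA MB 231 cells were injected subcutaneously into female nude mice. Once tumours were palpable, mice received 0.6 mg/kg test compound or solvent alone daily for one month.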

[8] = system: rabbit reticulocyte lysate with rabbit β-globin RNA; assay: Polysome profiles in vitro; assay type: biochemical; settings: cell free system, 15 min
[9] = target: ribosome on rabbit β-globin mRNA (Oryctolagus cuniculus, UniProt G1SNY0+G1T040); assay: Toeprinting on rabbit β-globin mRNA in rabbit reticulocyte lysate; assay type: biochemical; settings: CHX 10 mM; LTM at 1/10,000th of the CHX concentration
P388 lymphoma = settings: cited from earlier work
[10] = target: eEF1A-mediated binding of aminoacyl-tRNA to ribosomes (Oryctolagus cuniculus, UniProt G1SNY0+G1T040); assay: eEF1A-dependent aminoacyl-tRNA binding; assay type: biochemical, rabbit; settings: 200 µM compound
In short: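 89 pmol ribosomes in 20 mM HEPES pH 7.4, 100 mM KCl, 10 mM MgCl2, 1 mM DTT were mixed with 200 ng poly(U), 2.2 µg eEF1A, 150 µM GDPNP and 200 µM compound before 10 pmol [14C]Phe-tRNAPhe was added. After 10 min at 37 °C, samples were diluted, filtered through nitrocellulose, rinsed and scintillation counted (1 pmol = 1100 dpm).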

HEK 293T cells = assay: Polysome profiles in cells; assay type: cell-based; settings: 30 min
Candida = settings: cited from earlier work
MCF10A = assay: Proliferation of non-tumorigenic breast cell line by [3H]thymidine incorporation; assay type: cell-based; settings: 24 h
[11] = target: ribosomes, eEF1A and eEF2 (Oryctolagus cuniculus, UniProt G1SNY0+G1T040); assay: Polyphenylalanine synthesis on a poly; assay type: biochemical, rabbit; settings: 200 µM
[12] = target: binding of deacylated tRNA to the E-site of ribosomes (Oryctolagus cuniculus, UniProt G1SNY0+G1T040); assay: Deacylated tRNA binding to ribosomes; design: species or system rabbit
In short: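 Deacylated tRNA was 3′-end labelled with [32P] and diluted to 80,000 cpm/pmol. Inhibitor was at graded concentrations; 4 µM unlabelled deacylated tRNA was the control. Samples were diluted with 1 ml buffer, filtered through nitrocellulose, washed 5× and scintillation counted.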

Sequence of pre-assembled initiation complexes (P02406 2-149 limits assumed): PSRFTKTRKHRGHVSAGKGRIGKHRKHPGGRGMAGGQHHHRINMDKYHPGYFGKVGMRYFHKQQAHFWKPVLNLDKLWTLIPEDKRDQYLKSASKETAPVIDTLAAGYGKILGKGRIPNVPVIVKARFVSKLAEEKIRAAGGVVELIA
Sequence of pre-assembled initiation complexes (P0CX27 2-106 limits assumed): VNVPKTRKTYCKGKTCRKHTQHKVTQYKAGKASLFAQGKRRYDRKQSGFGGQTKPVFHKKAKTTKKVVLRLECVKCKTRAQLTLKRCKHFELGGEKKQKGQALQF

## CO[C@H]1/C=C/CC/C=C/C(=O)O[C@@H](/C(C)=C/[C@H](C)C(=O)CCCC2CC(=O)NC(=O)C2)[C@@H](C)[C@@H]1O [Isomigrastatin, isomigrastatin]
[1]
  Effect on transcription: without a significant impact on transcription
[2]
  Inhibition of cell proliferation ([3H]-thymidine incorporation): highly active
[3]
  Effect on protein synthesis (translation): exclusively inhibited protein synthesis

## C=C/C(C)=C/[C@H](C)C(=O)C[C@H](O)CC1CC(=O)NC(=O)C1 [Streptimidone]
translation
  Inhibition of translation: inhibits translation

## CO[C@H]1/C=C/CC/C=C/C(=O)O[C@@H](/C(C)=C/[C@H](C)C(=O)/C=C/CC2CC(=O)NC(=O)C2)[C@@H](C)[C@@H]1O [compound 8, Didehydro Isomigrastatin]
[2]
  Inhibition of cell proliferation ([3H]-thymidine incorporation): highly active

## CSC[S@+]([O-])C[C@H](CO)NC(=O)/C=C/c1c(C)[nH]c(=O)[nH]c1=O [Sparsomycin, reference compound]
[4]
  Effect on peptide bond formation (methionyl-puromycin): prevented methyionyl-puromycin synthesis

## CC(/C=C/C(C)=C/[C@@H]1Cc2nc(cs2)[C@@H](C)C[C@@H](N)CC(=O)O[C@@H](C)C/C(C)=C/C=C\C(=O)O1)=C\CN(C)C [PatA, Pateamine A, reference compound]
[5]
  Effect on cap-dependent and IRES-mediated translation: allowed translation off the HCV IRES

## C/C(=C\[C@H](C)C(=O)C[C@H](O)CC1CC(=O)NC(=O)C1)[C@@H]1OC(=O)CCCC/C=C/C=C\[C@@H]1C [compound 7, 2H Lactimidomycin]
[2]
  Inhibition of cell proliferation ([3H]-thymidine incorporation): highly active

## CCOC(=O)CO[C@@H](CC(=O)[C@@H](C)/C=C(\C)[C@@H]1OC(=O)/C=C/CC/C=C/C=C\[C@@H]1C)CC1CC(=O)NC(=O)C1 [compound 36, Ethylacetyl-Lactimidomycin]
Translation in vitro
  Effect of modification on translation inhibitory activity of LTM: did not significantly decrease the activity

## Cc1c2oc3c(C)ccc(C(=O)N[C@@H]4C(=O)N[C@H](C(C)C)C(=O)N5CCC[C@H]5C(=O)N(C)CC(=O)N(C)[C@@H](C(C)C)C(=O)O[C@@H]4C)c3nc-2c(C(=O)N[C@@H]2C(=O)N[C@H](C(C)C)C(=O)N3CCC[C@H]3C(=O)N(C)CC(=O)N(C)[C@@H](C(C)C)C(=O)O[C@@H]2C)c(N)c1=O [Actinomycin D, reference compound] (I: T[dV]P[Sar][NMeV] / II: T[dV]P[Sar][NMeV]; ester I:1-I:C, II:1-II:C; linker I:N-II:N via Actinocin(9to1))
[1]
  Effect on transcription: concomitantly blocked transcription and translation
[3]
  Effect on protein synthesis (translation): concomitantly blocked transcription and translation

## C/C(=C\[C@H](C)C(=O)C[C@H](O)CC1CC(=O)NC(=O)C1)[C@@H]1OC(=O)/C=C/CC/C=C/C=C\[C@@H]1C [LTM, lactimidomycin]
[6]
  Effect on eEF2-mediated translocation (phenylalanyl puromycin formation): inhibited phenylalanyl puromycin formation
[7]
  Effect on tripeptide formation: greatly slowed down tripeptide formation
Breast cancer cell lines
  IC50 concentrations, cell growth: low nanomolar range
MDA MB 231 tumors
  Effect on tumor growth in vivo: appreciable effect on tumor growth
[8]
  Effect on polysome profile in vitro: causing accumulation of 80S ribosomes
[1]
  Effect on transcription: without a significant impact on transcription
[9]
  Toeprint titration, ribosome arrest: arrested the ribosome on the start codon
P388 lymphoma
  Survival of mice with P388 lymphoma: extended the survival
[10]
  Effect on eEF1A-mediated binding of aminoacyl-tRNA: not inhibited
[4]
  Effect on peptide bond formation (methionyl-puromycin): did not affect peptide bond formation
[5]
  Effect on cap-dependent and IRES-mediated translation: inhibited translation from all three constructs to a similar degree
[2]
  Inhibition of cell proliferation ([3H]-thymidine incorporation): most potent inhibitor of cell proliferation; also recorded: highly active
HEK 293T cells
  Effect on polysome profile in cells: large increase in 80S ribosomes accompanied by depletion of polysomes
Candida
  Sensitivity of Candida: resistant
MCF10A
  Inhibition of growth of non-tumorigenic cells: higher doses were necessary
[3]
  Potency as inhibitor of translation relative to CHX: about 10 fold
  Effect on protein synthesis (translation): exclusively inhibited protein synthesis
[11]
  Effect on polyphenylalanine synthesis: inhibited polyphenylalanine synthesis

## CO[C@H]1/C=C/CC/C=C/C(=O)O[C@H]([C@H](C)C(=O)CCCC2CC(=O)NC(=O)C2)/C(C)=C\[C@@H](C)[C@@H]1O [Migrastatin, migrastatin]
[2]
  Inhibition of cell proliferation ([3H]-thymidine incorporation): neither compound affected cell proliferation
[3]
  Effect on protein synthesis (translation): no inhibitory effect

## CO[C@@H](/C=C/CC/C=C/C(=O)O)[C@@H](O)[C@H](C)[C@@H](O)/C(C)=C/[C@H](C)C(=O)CCCC1CC(=O)NC(=O)C1 [Dorrigocin B]
[2]
  Inhibition of cell proliferation ([3H]-thymidine incorporation): neither compound affected cell proliferation
[3]
  Effect on protein synthesis (translation): no inhibitory effect; also recorded: abolished any inhibitory activity

## C[C@@H]1C[C@@H]([C@H](O)CC2CC(=O)NC(=O)C2)C(=O)[C@@H](C)C1 [CHX, cycloheximide, reference compound]
[6]
  Effect on eEF2-mediated translocation (phenylalanyl puromycin formation): inhibited phenylalanyl puromycin formation
[12]
  Concentration causing a detectable decrease in the amount of bound tRNA: 10 mM
[7]
  Effect on tripeptide formation: similar, albeit less pronounced effect
[8]
  Effect on polysome profile in vitro: causing accumulation of 80S ribosomes
[1]
  Effect on transcription: only affected transcription at very high doses
[9]
  Toeprint titration, ribosome arrest: about half the ribosomal population to stop at the very first codon
[10]
  Effect on eEF1A-mediated binding of aminoacyl-tRNA: not inhibited
HEK 293T cells
  Effect on polysome profile in cells: little difference between CHX and solvent control
[3]
  Effect on protein synthesis (translation): strongly inhibited translation
